Activity calls are given as the source filed them. The calls are words filed in the database; no cut-off is given here.
Columns and labels:
[1] = target: T1, Hypoxia inducible factors; HIF-1-alpha, HIF-2-alpha (Homo sapiens, UniProt Q16665+Q99814); experiment: Inhibition of hypoxia-induced HIF1 activation in human T47D cells by HRE3-TK-luciferase reporter gene assay; type: cell-based
[2] = target: T1, Hypoxia inducible factors; HIF-1-alpha, HIF-2-alpha; experiment: Inhibition of 1, 10-phenanthroline-induced HIF1 activation in human T47D cells by HRE3-TK-luciferase reporter gene assay; type: cell-based
[3] = target: T1, Hypoxia inducible factors; HIF-1-alpha, HIF-2-alpha; conditions: T47D, at 1 to 10 µM
[4] = test system: T47D; experiment: Cytotoxicity against human T47D cells; type: cell-based
[5] = target: T1, Hypoxia inducible factors; HIF-1-alpha, HIF-2-alpha; experiment: Inhibition of hypoxia-induced HIF1 activation in human PC3 cells by HRE3-TK-luciferase reporter gene assay; type: cell-based; conditions: pc-3
In short: (§1)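 HIF-1 activity measured with the pHRE3-TK-Luc luciferase reporter in PC-3 cells. Cycloheximide 100 µM served as the positive control. Run in triplicate, representative of two independent experiments. IC50 reported with 95% CI.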

[6] = target: T1, Hypoxia inducible factors; HIF-1-alpha, HIF-2-alpha; experiment: Inhibition of 1, 10-phenanthroline-induced HIF1 activation in human PC3 cells by HRE3-TK-luciferase reporter gene assay; type: cell-based; conditions: pc-3; in short: as §1
[7] = target: T1, Hypoxia inducible factors; HIF-1-alpha, HIF-2-alpha; experiment: Inhibition of HIF1-mediated secreted VEGF expression in hypoxia-stimulated human T47D cells by […]; type: cell-based
In short: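 T47D cells treated with compound (1, 3, 10 µM) under hypoxia (1% O2, 16 h). Secreted VEGF in conditioned medium quantified by ELISA and normalized to cellular protein (micro BCA). n = 3 from one experiment, representative of two. One-way ANOVA with Bonferroni post hoc.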

[8] = target: T1, Hypoxia inducible factors; HIF-1-alpha, HIF-2-alpha; experiment: Inhibition of HIF1-mediated proliferation of hypoxia-stimulated human SK-BR-3 cells after 48 hrs by SRB assay; type: cell-based
In short: (§2)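 Exponentially growing cells were seeded at 30,000/well and held overnight at 37 °C in DMEM/F12 with 10% FBS and pen/strep. Compound (0.31–20 µM) was added in serum-free medium for 48 h. Viability was read by sulforhodamine B. % Inhibition = [1 − (ODtreated/ODcontrol)] × 100, from triplicate wells.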

[9] = target: T1, Hypoxia inducible factors; HIF-1-alpha, HIF-2-alpha; experiment: Inhibition of HIF1-mediated proliferation of hypoxia-stimulated human MDA-MB-231 cells after 48 hrs by SRB assay; type: cell-based; in short: as §2
[10] = target: T1, Hypoxia inducible factors; HIF-1-alpha, HIF-2-alpha; experiment: Inhibition of HIF1-mediated proliferation of hypoxia-stimulated human PC3 cells after 48 hrs by SRB assay; type: cell-based; conditions: PC-3; in short: as §2
[11] = target: T1, Hypoxia inducible factors; HIF-1-alpha, HIF-2-alpha; experiment: Inhibition of HIF1-mediated proliferation of hypoxia-stimulated human T47D cells at 20 uM after 48 hrs by SRB assay; type: cell-based; in short: as §2
[12] = target: T1, Hypoxia inducible factors; HIF-1-alpha, HIF-2-alpha; experiment: Inhibition of HIF1-mediated proliferation of hypoxia-stimulated human SK-BR-3 cells at 20 uM after 48 hrs by SRB assay; type: cell-based; in short: as §2
[13] = target: T1, Hypoxia inducible factors; HIF-1-alpha, HIF-2-alpha; experiment: Inhibition of HIF1-mediated proliferation of hypoxia-stimulated human MDA-MB-231 cells at 20 uM after 48 hrs by SRB assay; type: cell-based; in short: as §2
[14] = target: T1, Hypoxia inducible factors; HIF-1-alpha, HIF-2-alpha; experiment: Inhibition of HIF1-mediated proliferation of hypoxia-stimulated human PC3 cells at 20 uM after 48 hrs by SRB assay; type: cell-based; conditions: PC-3; in short: as §2
[15] = target: T1, Hypoxia inducible factors; HIF-1-alpha, HIF-2-alpha; experiment: Inhibition of HIF1-mediated proliferation of hypoxia-stimulated human T47D cells at 0.31 to 20 uM after 48 hrs by SRB assay; type: cell-based; in short: as §2
[16] = target: T1, Hypoxia inducible factors; HIF-1-alpha, HIF-2-alpha; experiment: Inhibition of HIF1-mediated proliferation of hypoxia-stimulated human SK-BR-3 cells at 0.31 to 20 uM after 48 hrs by SRB assay; type: cell-based; in short: as §2
[17] = target: T1, Hypoxia inducible factors; HIF-1-alpha, HIF-2-alpha; experiment: Inhibition of HIF1-mediated proliferation of hypoxia-stimulated human MDA-MB-231 cells at 0.31 to 20 uM after 48 hrs by SRB assay; type: cell-based; in short: as §2
[18] = target: T1, Hypoxia inducible factors; HIF-1-alpha, HIF-2-alpha; experiment: Inhibition of HIF1-mediated proliferation of hypoxia-stimulated human PC3 cells at 0.31 to 20 uM after 48 hrs by SRB assay; type: cell-based; conditions: PC-3; in short: as §2
[19] = target: T1, Hypoxia inducible factors; HIF-1-alpha, HIF-2-alpha; experiment: Inhibition of HIF1-mediated proliferation of hypoxia-stimulated human SK-BR-3 cells up to 20 uM after 16 hrs by SRB assay; type: cell-based
In short: (§3)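 Short-term viability: cells exposed to compound at up to 20 µM for 16 h under hypoxia (1% O2), then read by sulforhodamine B and expressed as % inhibition of untreated control.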

[20] = target: T1, Hypoxia inducible factors; HIF-1-alpha, HIF-2-alpha; experiment: Inhibition of HIF1-mediated proliferation of hypoxia-stimulated human T47D cells up to 20 uM after 16 hrs by SRB assay; type: cell-based; in short: as §3
[21] = target: T1, Hypoxia inducible factors; HIF-1-alpha, HIF-2-alpha; experiment: Inhibition of HIF1-mediated proliferation of hypoxia-stimulated human MDA-MB-231 cells up to 20 uM after 16 hrs by SRB assay; type: cell-based; in short: as §3
[22] = target: T1, Hypoxia inducible factors; HIF-1-alpha, HIF-2-alpha; experiment: Inhibition of HIF1-mediated proliferation of hypoxia-stimulated human PC3 cells up to 20 uM after 16 hrs by SRB assay; type: cell-based; conditions: PC-3; in short: as §3
[23] = test system: MDA-MB-231; experiment: Inhibition of human MDA-MB-231 cell migration at 5 to 20 uM after 22 hrs under normoxic condition; type: functional, cell-based
In short: (§4)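 Confluent MDA-MB-231 monolayers were scratched with pipet tips. Compound (5 or 20 µM) was added for 22 h under normoxia (95% air:5% CO2) or hypoxia (1% O2:94% N2:5% CO2). Cells were then fixed, stained and imaged. Parallel viability was checked by sulforhodamine B, as % of untreated control under matching oxygen conditions.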

[24] = test system: MDA-MB-231; experiment: Inhibition of human MDA-MB-231 cell migration at 5 to 20 uM after 22 hrs under hypoxic condition; type: functional, cell-based; in short: as §4
[25] = target: T1, Hypoxia inducible factors; HIF-1-alpha, HIF-2-alpha; experiment: Inhibition of HIF1-mediated migration of human MDA-MB-231 cells at 20 uM by wound healing assay; type: cell-based; in short: as §4
[26] = test system: T47D; experiment: Effect on cellular respiration in human T47D cells assessed as increase in oxygen consumption at 1 uM; type: functional
In short: (§5)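 Oxygen consumption of intact T47D cells monitored with a Clark-type electrode. Rate with compound expressed as % control (compound rate/control rate). n = 3; FCCP run as positive control.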

[27] = test system: T47D; experiment: Effect on cellular respiration in human T47D cells assessed as decrease in oxygen consumption at 10 uM; type: functional; in short: as §5
[28] = test system: T47D; experiment: Induction of state 4 respiration of human T47D cells; type: functional, cell-based
In short: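 T47D respiration measured by Clark-type electrode. Oligomycin (1 µM final) added to establish state 4 respiration, then compound added at specified concentrations to test resumption of oxygen consumption; FCCP used as positive control.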

[29] = test system: T47D; experiment: Effect on cellular respiration in human T47D cells assessed as increase in oxygen consumption at 1 uM in presence of mitochondrial uncoupler FCCP; type: functional, cell-based
[30] = test system: T47D; experiment: Effect on cellular respiration in human T47D cells assessed as decrease in oxygen consumption at 10 uM n presence of mitochondrial uncoupler FCCP; type: functional, cell-based
[31] = test system: T47D; experiment: Decrease in mitochondrial membrane potential in human T47D cells 1 to 10 uM after 15 mins by TMRM assay; type: functional, cell-based
In short: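 T47D cells seeded at 100,000/well on chambered coverglass overnight, then switched to TES buffer (20 mM, pH 7.3) with salts, 5 mM glucose, 0.3% BSA and 2 nM TMRM. Loaded 1 h 15 min at 37 °C, then compound added for 15 min. Live-cell epifluorescence imaging; FCCP as reference.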

With `N#CC(C#N)=NNc1ccc(OC(F)(F)F)cc1` the IC50 [1] was 510 nM, the IC50 [2] was 310 nM and the inhibition [3] was “Active”.

For `CCC(C)C(=O)c1c(O)c(CC=C(C)C)c(O)c2c(C(CC)OC(C)=O)cc(=O)oc12` (centres undefined), the IC50 [1] was 960 nM, the IC50 [2] was 890 nM and the IC50 [4] was over 20000 nM. The IC50 [5] was 2000 nM, the IC50 [6] was 6500 nM and the inhibition [7] was “Dose-dependent effect”. The inhibition [8] was “Dose-dependent effect”, the inhibition [9] was “Dose-dependent effect” and the inhibition [10] was “Dose-dependent effect”. It also gave an inhibition [11] of 54%, an inhibition [12] of 53% and an inhibition [13] of 52%. It also gave an inhibition [14] of 40%, an inhibition [15] of 50% and an inhibition [16] of 50%. For the same compound, the inhibition [17] was 50%, the inhibition [18] was 40% and the inhibition [19] was under 30%. The inhibition [20] was under 30%, the inhibition [21] was under 30% and the inhibition [22] was under 30%. For the same compound, the Activity [23] was “Active”, the Activity [24] was “Active” and the inhibition [25] was 25%. The Activity [26] was 30%, the inhibition at 10 µM [27] was 50% and the Activity [28] was “Active”. For the same compound, the Activity [29] was “Active”, the Activity [30] was “Active” and the inhibition [31] was “Active”. For the same compound, the inhibition [3] was “inactive”.

Source: ChEMBL document CHEMBL1641385, “Mammea E/BB, an isoprenylated dihydroxycoumarin protonophore that potently uncouples mitochondrial electron transport, disrupts hypoxic signaling in tumor cells” (J Nat Prod, 2010)
